Pyk2 oligo antag: Pyk2 (human) oligomerization antagonism | Q293 cells, Pyk2 FERM NanoBiT luminescence; stronger effect = lower value | Q14289 | z-score (the deposit names both 25 µM and 10 µM) | AID 1347419 | hit rate 0.83% among 99,000;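 active = Z-score of -3 or lower, scaled per plate to the spread of control and sample wells; inactive = z-score above -3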;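 also: negative z-score means lost luminescence so less FERM oligomerization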
ERa SRC1 inh: blocks coactivator binding to human estrogen receptor alpha; TR-FRET ER-alpha LBD / SRC-1 peptide, estradiol-bound; inhibition, % at 25.6 µM; hit rate 1.7% among 86,000; in the data active = inhibition above about 50%;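 also: 0% = receptor plus peptide control and 100% = peptide only without receptor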
ERa SRC1 pot: ER-alpha (human) coactivator binding potentiation; TR-FRET ERalpha-LBD/SRC-Cy5 coactivator binding, 2 h; 100 = basal binding, no effect; coactivator binding (% of control), % at 25.6 µM; P03372; hit rate 1.3% among 86,000; in the data active = activity above about 200%;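 also: binding measured in presence of low estradiol as agonist stimulus; 0% = peptide alone without receptor and 100% = receptor with peptide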
RORa activator: activators of human nuclear receptor RORA. P35398. CHO-K1 Gal4-RORA LBD luciferase reporter, luminescence; percent increase over mock-subtracted basal signal. activation, % at 10 µM. hit rate 1.5% among 65,000;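 active = activation above the mean of all tested compounds plus 3 SD, cut at about 49% in these data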;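 also: 0% = DMSO-treated RORA cells and 100% = added signal equal to DMSO minus mock-transfected cells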
SF1 activator: SF-1 (human) activation. Q13285. CHO-K1 Gal4-SF-1 LBD luciferase reporter; % increase over DMSO SF-1-specific signal. activation, % at 10 µM. hit rate 1.9% among 65,000;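 active = activation above the mean activation of all tested compounds plus 3 SD, cut at about 50% in these data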
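Test system: transient Gal4-SF-1 LBD reporter, CHO-K1; Amount: 4,000 CHO-K1 cells per well; Doses: 10 µM only; Timing: compound exposure 20 h at 37 °C; Signal: luciferase light emission; Read-out basis: percent activation relative to DMSO median and mock-transfected background; Control set: DMSO negative control and −SF1 background wells; Replicates: one test per compound.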
ERb coact inh: blocks coactivator binding to human estrogen receptor beta. Q92731. TR-FRET ER-beta LBD / SRC1-Cy5 peptide binding; receptor agonist-loaded with 1 µM estradiol. inhibition, % at 25.6 µM. hit rate 1.3% among 86,000. AID 633;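 active = compounds whose percent inhibition of the receptor-coactivator binding signal exceeds about 50% in the single-dose screen, limit read from the data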;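 also: 0% = receptor plus peptide wells without compound and 100% = peptide-only wells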
Target sequence (Q92731 whole entry, looked up, the tested form may be a part): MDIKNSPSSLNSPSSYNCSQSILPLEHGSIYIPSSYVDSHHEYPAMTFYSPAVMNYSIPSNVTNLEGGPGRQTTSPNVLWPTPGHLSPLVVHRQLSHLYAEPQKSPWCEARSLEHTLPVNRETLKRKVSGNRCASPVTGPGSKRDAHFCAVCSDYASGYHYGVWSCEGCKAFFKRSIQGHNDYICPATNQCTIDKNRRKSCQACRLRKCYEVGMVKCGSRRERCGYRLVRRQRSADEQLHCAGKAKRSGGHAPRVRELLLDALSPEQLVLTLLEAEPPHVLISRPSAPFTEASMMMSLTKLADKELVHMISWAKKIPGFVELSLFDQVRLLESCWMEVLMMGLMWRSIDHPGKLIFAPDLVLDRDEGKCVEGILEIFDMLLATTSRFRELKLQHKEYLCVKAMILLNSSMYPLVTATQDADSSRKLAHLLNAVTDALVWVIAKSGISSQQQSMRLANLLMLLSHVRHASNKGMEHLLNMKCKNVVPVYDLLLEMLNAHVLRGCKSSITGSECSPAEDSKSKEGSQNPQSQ
Active calls of the source: *; x = no result given; [ ] = another dose, or the depositor's remark. Hits are enriched below; roughly 4.8% of the tested compounds scored in any of these assays.

SMILES	Pyk2 oligo antag	ERa SRC1 inh	ERa SRC1 pot	RORa activator	SF1 activator	ERb coact inh
O=C(COC(=O)CC12CC3CC(CC(Br)(C3)C1)C2)NC(=O)NCc1ccco1	-0.04	-0.9	71.4	x	x	10.2
O=C(COc1ccccc1)Nc1ccc(-c2nnc(-c3ccco3)o2)cc1	0	35.5	109.2	48.6	65.7*	12.2
COc1ccc(C(=O)OCC(=O)c2ccccc2)cc1S(=O)(=O)N1CCOCC1	-0.54	24.7	106.1	x	x	-1.9
CCOC(=O)c1[nH]c(CSc2nnc(-c3ccc(OC)cc3)o2)c(C(=O)OCC)c1C	0.19	10.2	127.0	-7.9	1.8	9.2
CC1CCCCN1C(=O)Cn1cc(/C=C2/C(=O)Nc3ccccc32)c2ccccc21 (configuration not stated)	x	-8.2	85.2	x	x	10.1
CCCCNC(=O)CSc1nnc(Cc2ccccc2)n1CC	0.55	-34.3	105.3	x	x	-21.6
COc1cc(NC(=O)CC(C)C)ccc1NC(=O)c1ccco1	1.4	-4.7	100.3	79.8*	44.1	-6.5
O=C(COC(=O)CCc1ccccc1)Nc1ncc(Cl)cc1Cl	0.61	x	x	x	x	x
Cc1ccc(-c2cc(-c3ccc(C)o3)nc(N)c2C#N)cc1	-0.55	10.3	75.4	-10.8	-13.9	10.4
O=C(NCCN1CCCC1)c1ccc(Cn2c(=S)[nH]c3cc4c(cc3c2=O)OCO4)cc1	1	70.1*[fluorescence artefact?]	144.6	5.3	16.6	45.1
CC1(C)C(=O)Nc2ccccc2N1C(=O)COC(=O)C12CC3CC(CC(O)(C3)C1)C2	-0.14	88.0*[fluorescence artefact?]	54.0	-3.1	0.6	78.4*[fluorescence artefact?]
Cn1c(=O)[nH]c(=O)c2c1nc1n2CCCN1CCc1ccccc1	0.71	64.6*	75.8	-19.8	13.1	61.9*
c1coc(-c2nn3c(-c4ccco4)nnc3s2)c1	0.45	57.7*[fluorescence artefact?]	76.4	-1.3	0.8	55.4*
COc1nc(-c2ccc(C)cc2)ccc1-c1noc(-c2cccnc2)n1	0.45	20.6	557.4*[fluorescence artefact?]	9.3	-8.4	4.9
O=C(CSc1nnc(C2CCCCC2)n1Cc1ccccc1)NCc1ccco1	0.68	6.3	120.1	2.2	9.6	2.1
c1ccc(-c2nn3c(Cn4nnc5ccccc54)nnc3s2)nc1	0	84.5*[fluorescence artefact?]	27.2	-9.2	1.5	49.6
O=C(Nc1ccc(-c2cn3ccsc3n2)cc1)C1CC1	-1.67	-3.5	112.5	8.3	61.3*	3.9
COc1ccc(O)c(-c2[nH]ncc2C(=O)c2ccccc2)c1	-3.49*	-2.3	91.8	-16.0	7.1	-3.7
O=C(O)c1ccccc1-c1ccccc1C(=O)NCCCO	0.28	-7.2	97.2	x	x	2.4
Cc1csc(SCC(=O)c2cc(C)n(Cc3cccs3)c2C)n1	0.01	-3.6	73.0	-77.1	-60.1	-8.9
Cn1c(C(=O)NCc2ccccc2)cc2oc3ccccc3c21	-1.53	-3.4	109.5	x	x	-5.0
O=[N+]([O-])c1c(C(Cl)Cl)nn(-c2ccccc2)c1N1CCCC1	-0.44	x	x	x	x	x
Cc1nn(Cc2ccc(Cl)c(Cl)c2)c(C)c1NC(=O)c1cc(-c2ccc3c(c2)OCO3)on1	-0.48	35.8	94.5	-5.3	-23.3	-20.4
CC1=C(C(=O)c2ccccc2)C(c2cn(-c3ccccc3)nc2-c2ccc(Cl)cc2)NC(=S)N1 (configuration not stated)	-0.5	-12.3	282.1*[fluorescence artefact?]	x	x	-2.7
CCOc1cc(NC(=O)c2cccs2)c(OCC)cc1NC(=O)c1ccco1	-0.24	7.7	75.4	x	x	64.8*
SMILES	Pyk2 oligo antag	ERa SRC1 inh	ERa SRC1 pot	RORa activator	SF1 activator	ERb coact inh
COc1ccc(C(=O)Nc2cc(C)on2)cc1	-0.22	-2.7	113.7	76.7*	-1.3	-1.9
Cc1cc(Nc2cccc(C)c2C)n2nc(C)nc2n1	x	-0.1	113.0	3.5	1.7	-1.7
NS(=O)(=O)c1ccc(CCNC2CC(=O)N(CCc3ccccc3)C2=O)cc1 (configuration not stated)	0.06	-1.9	107.3	-6.2	2.4	65.5*
CCOC(=O)c1c(-c2ccccc2)csc1NC(=O)CSc1nnnn1C	-2.67	6.0	115.5	-13.3	-6.4	9.3
COC(=O)c1ccc(CSc2nc3c(cnn3-c3ccc(Cl)cc3)c(=O)[nH]2)o1	-2.73	-36.8	342.7*[fluorescence artefact?]	-9.7	11.8	-12.4
COc1cc([N+](=O)[O-])ccc1NC(=O)C[n+]1ccccc1C	-0.15	x	x	x	x	x
COc1ccc(NC(=O)c2cc(-c3ccccc3OC)on2)cc1	-0.04	x	x	48.9*	12.5	x
COCCN(C(=O)CNC(=O)c1ccco1)C(C(=O)NC1CCCCC1)c1cccs1 (configuration not stated)	0.01	-4.9	114.1	x	x	-5.8
Cc1ccccc1-c1ccc(Nc2ccc(N3CCOCC3)cc2)nn1	0.03	98.7*[fluorescence artefact?]	7.0	13.7	31.0	80.1*[fluorescence artefact?]
Cc1ccc(CN2C(=O)CCC2C(=O)NCc2cccnc2)cc1 (configuration not stated)	-0.1	-6.0	99.6	x	x	-5.7
COCC(=O)N(C)c1nnc(-c2cnc(C)cn2)s1	0.87	3.0	112.9	18.6	5.0	-0.9
CCCCC(CC)C(=O)NCc1ccccc1OC (configuration not stated)	0.08	-2.0	128.3	0.8	-2.4	52.5*
O=C(CNC(=O)OCc1ccccc1)NCC(=O)N1CCCC1C(=O)OCc1ccccc1 (configuration not stated)	0.43	-9.3	95.0	x	x	-2.7
Cc1cc(C)n(-c2ccc(C(=O)Nc3sccc3C(N)=O)cc2)n1	-1.53	26.8	54.6	31.0	61.8*	32.3
Cc1nnc(NCc2ccncc2)c2ccccc12	-0.05	59.6*[fluorescence artefact?]	178.8	3.8	7.2	50.3*[fluorescence artefact?]
O=C(CCCSc1nc2sc3c(c2c(=O)[nH]1)CCC3)NCCO	0	-10.9	143.6	-17.3	5.0	-5.7
CCOC(=O)c1cc(NC(=O)N2CCCCC2)c(C)nc1C	-0.64	7.5	74.8	-6.3	-2.0	3.0
CC(=O)Nc1ccc(NC(=O)Cn2cnc3c(cnn3C(C)(C)C)c2=O)cc1	x	37.6	80.9	-7.6	-0.6	45.2
O=C(O)CCC(=O)OCC1CCCO1 (configuration not stated)	-0.01	0.9	120.3	-25.4	1.8	-2.2
C/C(N)=C(/C#N)C(=O)CSc1nnc(-c2ccc(OC(F)F)cc2)o1	0.51	56.4*	57.8	39.8	63.0*	62.4*
CCC1C(=O)n2nc(-c3ccccc3)cc2N=C1C (configuration not stated)	1.4	6.7	86.4	36.1	91.2*	-4.8
Cn1c(C(=O)NC2CCCC2)cc2c(=O)n(C)c3ccccc3c21	x	-4.0	119.5	4.0	-15.7	-5.5

Compound activity (PubChem)
